Our source for the inhibition values is ChEMBL document CHEMBL1165965, “Synthesis and structure-activity relationships of 1,2,3,4-tetrahydropyrido[2,3-b]pyrazines as potent and selective inhibitors of the anaplastic lymphoma kinase” (Bioorg Med Chem, 2010).

One may read the inhibition as the share of the control response that was lost under treatment.

The target of experiment [1] is Serine/threonine-protein kinase PLK3 (Homo sapiens) (UniProt Q9H4B4). Put plainly: Inhibition of PLK3 at 1 uM.
For experiment [2], the system named is Tyrosine-protein kinase ABL1 (Homo sapiens), P00519 [Q252H]. Put plainly: Inhibition of ABL1 Q252H mutant at 1 uM. The method in brief:
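Ambit KINOMEscan screen at a single concentration across a 250–400 kinase panel, recorded as percent inhibition. Selectivity was expressed as S(90), the fraction of kinases inhibited >90%.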

The target of experiment [3] is T1, Inhibitor of nuclear factor kappa-B kinase subunit epsilon (Homo sapiens) (UniProt Q14164).
T1 sequence (whole entry): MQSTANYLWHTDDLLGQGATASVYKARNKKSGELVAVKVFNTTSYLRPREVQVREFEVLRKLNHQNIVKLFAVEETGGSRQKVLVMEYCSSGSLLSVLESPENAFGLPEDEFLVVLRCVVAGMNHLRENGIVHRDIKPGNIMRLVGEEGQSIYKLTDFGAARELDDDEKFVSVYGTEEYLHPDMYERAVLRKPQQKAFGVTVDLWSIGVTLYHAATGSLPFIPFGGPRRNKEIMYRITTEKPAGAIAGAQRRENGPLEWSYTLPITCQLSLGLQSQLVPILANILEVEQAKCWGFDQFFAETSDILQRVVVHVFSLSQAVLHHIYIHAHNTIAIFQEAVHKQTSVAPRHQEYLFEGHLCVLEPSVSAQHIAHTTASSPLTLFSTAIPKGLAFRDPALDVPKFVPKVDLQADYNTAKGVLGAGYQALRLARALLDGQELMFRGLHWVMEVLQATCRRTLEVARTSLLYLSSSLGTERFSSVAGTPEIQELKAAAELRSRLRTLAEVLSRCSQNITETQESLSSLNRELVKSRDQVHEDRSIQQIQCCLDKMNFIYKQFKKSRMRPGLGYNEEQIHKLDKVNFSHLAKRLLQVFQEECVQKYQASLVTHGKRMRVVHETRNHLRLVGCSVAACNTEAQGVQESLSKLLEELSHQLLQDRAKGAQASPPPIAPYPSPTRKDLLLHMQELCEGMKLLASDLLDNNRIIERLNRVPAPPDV
Put plainly: Inhibition of IKK-epsilon at 1 uM.

Experiment [4] addresses T2, NUAK family SNF1-like kinase 2 (Homo sapiens) (UniProt Q9H093).
T2 sequence (whole entry): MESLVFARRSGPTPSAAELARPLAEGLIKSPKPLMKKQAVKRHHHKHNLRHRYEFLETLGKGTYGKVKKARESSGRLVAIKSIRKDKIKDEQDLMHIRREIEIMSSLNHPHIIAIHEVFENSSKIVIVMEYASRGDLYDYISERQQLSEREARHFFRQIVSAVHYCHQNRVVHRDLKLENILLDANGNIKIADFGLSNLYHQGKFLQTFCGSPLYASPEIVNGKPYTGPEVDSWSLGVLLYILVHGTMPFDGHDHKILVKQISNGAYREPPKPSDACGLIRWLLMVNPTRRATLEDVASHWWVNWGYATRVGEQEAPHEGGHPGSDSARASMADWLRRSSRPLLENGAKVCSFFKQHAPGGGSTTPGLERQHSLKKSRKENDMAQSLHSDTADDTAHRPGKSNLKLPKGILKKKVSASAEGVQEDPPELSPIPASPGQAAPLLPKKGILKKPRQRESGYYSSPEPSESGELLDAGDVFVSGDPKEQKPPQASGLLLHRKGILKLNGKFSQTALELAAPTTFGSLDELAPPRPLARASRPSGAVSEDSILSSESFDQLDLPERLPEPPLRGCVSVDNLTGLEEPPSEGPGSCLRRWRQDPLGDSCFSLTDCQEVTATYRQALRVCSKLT
Put plainly: Inhibition of SNARK at 1 uM.

The target of experiment [5] is T3, Mitogen-activated protein kinase kinase kinase 2 (Homo sapiens) (UniProt Q9Y2U5).
T3 sequence (whole entry): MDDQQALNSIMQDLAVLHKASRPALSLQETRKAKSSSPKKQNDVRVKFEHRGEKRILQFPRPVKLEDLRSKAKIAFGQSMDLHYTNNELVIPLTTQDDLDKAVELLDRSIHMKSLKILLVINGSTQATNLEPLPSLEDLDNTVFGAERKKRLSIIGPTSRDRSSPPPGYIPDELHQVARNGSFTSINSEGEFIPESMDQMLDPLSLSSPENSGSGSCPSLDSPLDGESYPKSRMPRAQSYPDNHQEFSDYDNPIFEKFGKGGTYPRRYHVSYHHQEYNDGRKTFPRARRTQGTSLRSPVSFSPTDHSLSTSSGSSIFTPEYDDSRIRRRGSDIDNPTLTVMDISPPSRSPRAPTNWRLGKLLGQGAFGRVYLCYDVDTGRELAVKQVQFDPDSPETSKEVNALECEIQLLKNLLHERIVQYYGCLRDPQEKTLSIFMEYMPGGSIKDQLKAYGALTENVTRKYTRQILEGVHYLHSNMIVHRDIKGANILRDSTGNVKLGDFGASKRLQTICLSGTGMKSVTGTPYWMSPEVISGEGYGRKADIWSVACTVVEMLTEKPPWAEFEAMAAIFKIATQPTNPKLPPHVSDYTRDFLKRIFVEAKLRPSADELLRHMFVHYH
Put plainly: Inhibition of MAP3K2 at 1 uM.

In experiment [6] the target is Angiopoietin-1 receptor (Homo sapiens) (UniProt Q02763). Put plainly: Inhibition of TIE2 at 1 uM.
Experiment [7] concerns the target Mitogen-activated protein kinase 3 (Homo sapiens) (UniProt P27361). Put plainly: Inhibition of ERK1 at 1 uM. The method in brief:
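Single-concentration screen using Ambit Bioscience KINOMEscan technology across a panel of 250–400 kinases. Per-kinase inhibition from this screen was summarized as S(90), the fraction of kinases inhibited by more than 90%.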

Experiment [8] concerns Mast/stem cell growth factor receptor Kit (Homo sapiens), P10721 [V559D,T670I]. Put plainly: Inhibition of KIT V559D,T670I mutant at 1 uM. The method in brief: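 Single-concentration screen on the Ambit KINOMEscan platform, run against a panel of 250–400 kinases. Per-kinase inhibition was also summarized as S(90), the fraction of kinases inhibited by more than 90%.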
Chain of Mast/stem cell growth factor receptor Kit (Homo sapiens), P10721 [V559D,T670I] (P10721 whole entry V559D/T670I): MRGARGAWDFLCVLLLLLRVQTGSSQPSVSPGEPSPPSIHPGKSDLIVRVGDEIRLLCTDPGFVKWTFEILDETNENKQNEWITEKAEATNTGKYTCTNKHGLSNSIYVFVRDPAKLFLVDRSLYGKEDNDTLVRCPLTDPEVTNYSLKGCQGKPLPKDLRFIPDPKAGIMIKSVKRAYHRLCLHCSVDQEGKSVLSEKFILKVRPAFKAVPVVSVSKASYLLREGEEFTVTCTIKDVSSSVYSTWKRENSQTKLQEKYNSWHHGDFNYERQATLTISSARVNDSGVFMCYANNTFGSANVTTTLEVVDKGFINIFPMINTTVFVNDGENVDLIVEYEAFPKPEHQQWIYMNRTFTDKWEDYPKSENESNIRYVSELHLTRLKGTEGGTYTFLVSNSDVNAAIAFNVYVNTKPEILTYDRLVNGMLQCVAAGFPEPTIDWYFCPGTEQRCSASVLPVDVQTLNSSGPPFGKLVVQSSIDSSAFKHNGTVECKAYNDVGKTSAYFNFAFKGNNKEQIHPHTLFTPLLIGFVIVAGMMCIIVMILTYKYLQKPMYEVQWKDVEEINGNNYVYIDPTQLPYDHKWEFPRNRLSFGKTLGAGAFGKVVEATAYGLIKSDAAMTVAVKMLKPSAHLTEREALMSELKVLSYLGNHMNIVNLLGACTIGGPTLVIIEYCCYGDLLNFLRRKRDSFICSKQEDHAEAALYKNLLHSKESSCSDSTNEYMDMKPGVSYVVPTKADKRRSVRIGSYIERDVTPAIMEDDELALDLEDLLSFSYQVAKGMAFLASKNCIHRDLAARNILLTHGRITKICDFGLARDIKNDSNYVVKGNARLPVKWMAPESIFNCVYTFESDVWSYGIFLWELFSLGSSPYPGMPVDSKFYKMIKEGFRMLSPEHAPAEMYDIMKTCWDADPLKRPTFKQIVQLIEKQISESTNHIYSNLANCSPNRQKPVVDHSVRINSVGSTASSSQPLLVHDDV

Chain of Serine/threonine-protein kinase PLK3 (Homo sapiens) (Q9H4B4 whole entry, looked up): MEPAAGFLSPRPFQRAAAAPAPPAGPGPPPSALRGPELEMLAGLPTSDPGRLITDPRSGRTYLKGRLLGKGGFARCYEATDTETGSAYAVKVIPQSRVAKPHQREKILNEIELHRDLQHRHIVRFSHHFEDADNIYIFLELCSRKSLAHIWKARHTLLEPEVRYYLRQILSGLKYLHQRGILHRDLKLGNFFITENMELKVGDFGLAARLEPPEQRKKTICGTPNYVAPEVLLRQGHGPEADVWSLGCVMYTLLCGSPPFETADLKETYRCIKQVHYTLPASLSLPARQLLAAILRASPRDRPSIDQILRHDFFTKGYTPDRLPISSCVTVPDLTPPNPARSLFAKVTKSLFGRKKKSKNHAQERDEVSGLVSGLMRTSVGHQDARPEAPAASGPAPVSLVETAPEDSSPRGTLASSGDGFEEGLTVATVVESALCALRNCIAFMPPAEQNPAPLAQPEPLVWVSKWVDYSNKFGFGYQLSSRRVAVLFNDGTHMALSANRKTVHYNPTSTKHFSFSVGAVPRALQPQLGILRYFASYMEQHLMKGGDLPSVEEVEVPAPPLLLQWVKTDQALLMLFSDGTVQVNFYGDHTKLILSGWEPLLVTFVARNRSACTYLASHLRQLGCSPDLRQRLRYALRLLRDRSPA
Chain of Angiopoietin-1 receptor (Homo sapiens) (Q02763 whole entry): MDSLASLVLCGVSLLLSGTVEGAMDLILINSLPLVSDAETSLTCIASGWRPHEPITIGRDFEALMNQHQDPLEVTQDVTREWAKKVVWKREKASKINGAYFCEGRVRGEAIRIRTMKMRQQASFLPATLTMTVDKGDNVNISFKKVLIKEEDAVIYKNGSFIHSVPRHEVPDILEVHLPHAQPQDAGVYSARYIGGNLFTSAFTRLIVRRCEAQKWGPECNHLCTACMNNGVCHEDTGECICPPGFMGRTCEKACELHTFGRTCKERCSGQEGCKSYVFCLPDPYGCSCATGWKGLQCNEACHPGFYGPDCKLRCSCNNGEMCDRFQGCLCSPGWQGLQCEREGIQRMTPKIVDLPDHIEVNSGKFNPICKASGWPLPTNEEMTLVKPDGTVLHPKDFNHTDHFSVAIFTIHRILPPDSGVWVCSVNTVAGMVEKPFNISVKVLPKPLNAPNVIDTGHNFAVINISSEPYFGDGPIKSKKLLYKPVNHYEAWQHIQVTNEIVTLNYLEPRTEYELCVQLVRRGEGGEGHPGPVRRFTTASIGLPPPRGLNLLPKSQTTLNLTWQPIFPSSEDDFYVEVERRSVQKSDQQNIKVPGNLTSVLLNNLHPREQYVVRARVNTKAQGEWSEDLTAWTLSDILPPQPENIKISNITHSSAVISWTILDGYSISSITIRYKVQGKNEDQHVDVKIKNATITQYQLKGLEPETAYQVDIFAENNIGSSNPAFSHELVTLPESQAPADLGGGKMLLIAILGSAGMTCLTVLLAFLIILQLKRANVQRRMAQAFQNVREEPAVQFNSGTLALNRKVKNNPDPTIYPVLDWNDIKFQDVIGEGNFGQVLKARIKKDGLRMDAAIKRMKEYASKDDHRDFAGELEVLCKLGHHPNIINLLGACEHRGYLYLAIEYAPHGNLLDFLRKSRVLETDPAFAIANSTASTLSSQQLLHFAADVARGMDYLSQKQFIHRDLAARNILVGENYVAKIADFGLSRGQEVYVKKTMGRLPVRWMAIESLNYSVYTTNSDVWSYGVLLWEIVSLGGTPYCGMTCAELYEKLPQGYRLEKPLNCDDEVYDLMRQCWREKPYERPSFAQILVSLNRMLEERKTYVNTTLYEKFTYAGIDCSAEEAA
Chain of Mitogen-activated protein kinase 3 (Homo sapiens) (P27361 whole entry): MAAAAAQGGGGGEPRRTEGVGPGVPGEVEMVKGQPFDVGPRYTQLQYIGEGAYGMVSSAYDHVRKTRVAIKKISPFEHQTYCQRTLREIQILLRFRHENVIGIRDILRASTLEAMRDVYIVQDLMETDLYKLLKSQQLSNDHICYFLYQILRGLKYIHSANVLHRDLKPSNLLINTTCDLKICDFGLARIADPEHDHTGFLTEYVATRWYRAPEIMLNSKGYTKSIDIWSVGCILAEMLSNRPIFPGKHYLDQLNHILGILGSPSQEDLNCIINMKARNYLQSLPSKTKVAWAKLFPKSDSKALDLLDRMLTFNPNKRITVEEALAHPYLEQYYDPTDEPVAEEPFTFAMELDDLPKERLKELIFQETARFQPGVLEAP

Take `FC(F)(F)c1ccc(Cl)cc1CN1CCNc2ncc(-c3ccnc(N4CCNCC4)c3)cc21`: the inhibition is below 50% in experiment [1]; below 50% in experiment [2]; below 50% in experiment [3]; 93% in experiment [4]; 93% in experiment [5]; below 50% in experiment [6]. For the same compound, the figures for the inhibition in experiment [7] and in experiment [8] were below 50% and 84%, respectively.

In the case of `CN1CCN(c2ccc(-c3cnc4c(c3)N(Cc3cc(F)ccc3F)CCN4)cn2)CC1`, the inhibition was below 50% in experiment [1]; below 50% in experiment [2]; below 50% in experiment [3]; 90% in experiment [4]; below 50% in experiment [5]; below 50% in experiment [6]. The inhibition in experiment [7] and in experiment [8] was below 50% each time.

As to `CN1CCN(c2ccc(-c3cnc4c(c3)N(Cc3cc(Cl)ccc3Cl)CCN4)cn2)CC1`, the inhibition in experiment [1] was below 50%; in experiment [2] it was below 50%; in experiment [3], below 50%; in experiment [4], 81%; in experiment [5], below 50%; in experiment [6], below 50%. For the same compound, the inhibition in experiment [7] and in experiment [8] was below 50% each time.

Consider `O=C(O)c1ccc(-c2cnc3c(c2)N(Cc2cc(Cl)ccc2C(F)(F)F)CCN3)cc1`, for which the inhibition in experiment [1], in experiment [2], in experiment [6], in experiment [7] and in experiment [8] was below 50% each time.

With `CN1CCN(c2ccc(-c3cnc4c(c3)N(Cc3cc(Cl)ccc3C(F)(F)F)CCN4)cn2)CC1`, the inhibition is below 50% in experiment [1]; below 50% in experiment [2]; below 50% in experiment [3]; 85% in experiment [4]; 74% in experiment [5]; below 50% in experiment [6]. The inhibition in experiment [7] and in experiment [8] was below 50% throughout.

In the case of `COC1CCN(C(=O)c2ccc(-c3cnc4c(c3)N(Cc3cc(Cl)ccc3C(F)(F)F)CCN4)cc2)CC1`, the inhibition in experiment [1], in experiment [2], in experiment [6], in experiment [7] and in experiment [8] was below 50% each time.

`O=C(c1ccc(-c2cnc3c(c2)N(Cc2cc(Cl)ccc2C(F)(F)F)CCN3)cc1)N1CCC(N2CCCC2)CC1`: the inhibition was below 50% in experiment [1]; 63% in experiment [2]; below 50% in experiment [6]; below 50% in experiment [7]; below 50% in experiment [8].

For `CN1CCN(c2ccc(-c3cnc4c(c3)N(Cc3c(F)ccc(F)c3Cl)CCN4)cn2)CC1`, the inhibition was below 50% in experiment [1]; 72% in experiment [2]; below 50% in experiment [3]; 90% in experiment [4]; below 50% in experiment [5]; below 50% in experiment [6]. Also, the inhibition in experiment [7] and in experiment [8] was below 50% throughout.

In the case of `O=C(c1ccc(-c2cnc3c(c2)N(Cc2cc(Cl)ccc2C(F)(F)F)CCN3)cc1)N1CCCCC1`, the inhibition in experiment [1], in experiment [2], in experiment [6], in experiment [7] and in experiment [8] was below 50% each time.

Turning to `CC(=O)N1CCN(c2cc(-c3cnc4c(c3)N(Cc3cc(Cl)ccc3C(F)(F)F)CCN4)ccn2)CC1`, the inhibition was below 50% in experiment [1]; below 50% in experiment [2]; below 50% in experiment [3]; 71% in experiment [4]; 81% in experiment [5]; below 50% in experiment [6]. In addition, the inhibition in experiment [7] and in experiment [8] was below 50% each time.
